Assay [1] concerns the target T1, EUR_01830 (Agathobacter rectalis, UniProt A0ABF7PGY2).
T1 sequence (A0ABF7PGY2 24-422): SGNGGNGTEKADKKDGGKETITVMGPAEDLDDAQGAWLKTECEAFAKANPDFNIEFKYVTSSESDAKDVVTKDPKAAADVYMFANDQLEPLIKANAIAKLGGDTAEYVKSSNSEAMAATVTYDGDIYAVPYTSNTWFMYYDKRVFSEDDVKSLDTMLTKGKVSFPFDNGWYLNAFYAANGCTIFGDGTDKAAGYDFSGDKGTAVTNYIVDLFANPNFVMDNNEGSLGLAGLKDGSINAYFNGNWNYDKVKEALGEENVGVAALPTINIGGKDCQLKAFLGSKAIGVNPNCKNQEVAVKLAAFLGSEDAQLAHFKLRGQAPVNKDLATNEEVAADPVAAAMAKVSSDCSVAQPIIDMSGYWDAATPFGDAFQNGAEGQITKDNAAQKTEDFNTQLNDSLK
Briefly: isothermal titration calorimetry. It is filed as binding. To be noted: 20 mM HEPES, 100 mM NaCl pH 7.0, 25 °C. For orientation: In ITC the heat of successive injections is recorded.

Assay [2] deals with T1, EUR_01830. Briefly: isothermal titration calorimetry. The assay is classed as binding. To be noted: 20 mM HEPES, 100 mM NaCl pH 7.0, 25 °C; isotherm not fitted.
The target in the next assay is EUR_31480. Put plainly: isothermal titration calorimetry. The assay is classed as binding, Agathobacter rectalis. To be noted: read-out: EUR_31480 / Kd; 20 mM HEPES, 100 mM NaCl pH 7.0, 25 °C. The gist of the method:
(§1)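 Runs used a low-volume NanoITC at 25 °C. Protein (30–150 μM) was dialysed against 20 mM HEPES, 100 mM NaCl pH 7.0 and loaded in the sample cell, with water in the reference cell. Oligosaccharides (0.5–5 mM) were prepared in dialysis buffer and delivered as a small first injection plus 27 further injections. Stirring was at 350 rpm. Heat of reaction was recorded and fitted for Kd.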

In the next assay the target is T2, EUR_21100 (Agathobacter rectalis, UniProt A0ABF7PGZ5).
T2 sequence (A0ABF7PGZ5 45-1329): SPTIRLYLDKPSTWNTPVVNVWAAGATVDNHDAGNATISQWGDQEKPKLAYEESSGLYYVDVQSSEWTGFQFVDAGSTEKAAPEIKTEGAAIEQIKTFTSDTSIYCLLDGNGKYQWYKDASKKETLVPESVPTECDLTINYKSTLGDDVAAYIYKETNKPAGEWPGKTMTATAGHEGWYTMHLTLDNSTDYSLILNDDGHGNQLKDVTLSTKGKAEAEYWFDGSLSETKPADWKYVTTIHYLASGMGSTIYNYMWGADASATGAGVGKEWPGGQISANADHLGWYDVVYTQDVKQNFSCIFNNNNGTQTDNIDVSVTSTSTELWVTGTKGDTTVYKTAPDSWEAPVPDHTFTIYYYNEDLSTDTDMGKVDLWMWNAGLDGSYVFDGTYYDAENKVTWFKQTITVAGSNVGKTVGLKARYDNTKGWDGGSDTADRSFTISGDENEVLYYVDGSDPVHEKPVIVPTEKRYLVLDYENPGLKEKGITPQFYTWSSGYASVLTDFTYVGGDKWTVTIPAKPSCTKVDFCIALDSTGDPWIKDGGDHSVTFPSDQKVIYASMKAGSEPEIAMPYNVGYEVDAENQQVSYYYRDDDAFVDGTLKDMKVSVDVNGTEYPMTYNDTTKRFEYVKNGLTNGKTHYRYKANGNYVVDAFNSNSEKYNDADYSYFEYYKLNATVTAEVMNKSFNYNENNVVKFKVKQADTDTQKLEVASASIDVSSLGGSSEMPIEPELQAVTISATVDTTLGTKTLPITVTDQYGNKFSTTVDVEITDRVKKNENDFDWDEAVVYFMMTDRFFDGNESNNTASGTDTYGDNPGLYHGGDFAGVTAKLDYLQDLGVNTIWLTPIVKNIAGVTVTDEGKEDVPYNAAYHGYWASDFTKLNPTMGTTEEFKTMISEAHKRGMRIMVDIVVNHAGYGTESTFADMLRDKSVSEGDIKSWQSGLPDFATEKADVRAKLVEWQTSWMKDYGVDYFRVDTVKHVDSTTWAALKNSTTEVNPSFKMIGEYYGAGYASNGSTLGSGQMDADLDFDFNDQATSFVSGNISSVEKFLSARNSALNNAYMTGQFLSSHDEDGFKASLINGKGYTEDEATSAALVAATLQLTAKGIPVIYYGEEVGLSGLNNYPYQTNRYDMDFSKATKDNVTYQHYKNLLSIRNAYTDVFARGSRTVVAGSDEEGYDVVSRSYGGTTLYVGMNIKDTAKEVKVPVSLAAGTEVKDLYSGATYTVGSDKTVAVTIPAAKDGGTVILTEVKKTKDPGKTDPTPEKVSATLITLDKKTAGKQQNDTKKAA
Put plainly: thin layer chromatography of products. It is filed as biochemical. As to conditions: 25 mM HEPES pH 6.5, 150 mM NaCl, 37 °C.

A further assay has as its target T3, EUR_01240 (Agathobacter rectalis, UniProt D6E1S8).
T3 sequence (D6E1S8 23-427): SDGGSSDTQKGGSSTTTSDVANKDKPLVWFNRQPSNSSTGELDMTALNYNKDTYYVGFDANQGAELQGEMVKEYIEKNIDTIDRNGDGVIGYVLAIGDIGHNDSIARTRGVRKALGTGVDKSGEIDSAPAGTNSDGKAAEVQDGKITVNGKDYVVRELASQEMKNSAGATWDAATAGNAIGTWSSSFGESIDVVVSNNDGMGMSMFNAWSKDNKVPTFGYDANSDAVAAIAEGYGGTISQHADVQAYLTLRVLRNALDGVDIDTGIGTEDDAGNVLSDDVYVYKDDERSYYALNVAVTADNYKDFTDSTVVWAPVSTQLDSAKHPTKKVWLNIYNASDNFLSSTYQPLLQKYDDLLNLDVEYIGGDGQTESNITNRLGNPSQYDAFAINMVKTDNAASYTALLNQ
Put plainly: isothermal titration calorimetry. The assay is classed as binding. To be noted: read-out: EUR_01240 / Kd; 20 mM HEPES, 100 mM NaCl pH 7.0, 25 °C. The gist of the method: as §1

A further assay concerns the target T4, EUR_21010 (Agathobacter rectalis, UniProt C4ZGN9).
T4 sequence (C4ZGN9 26-464): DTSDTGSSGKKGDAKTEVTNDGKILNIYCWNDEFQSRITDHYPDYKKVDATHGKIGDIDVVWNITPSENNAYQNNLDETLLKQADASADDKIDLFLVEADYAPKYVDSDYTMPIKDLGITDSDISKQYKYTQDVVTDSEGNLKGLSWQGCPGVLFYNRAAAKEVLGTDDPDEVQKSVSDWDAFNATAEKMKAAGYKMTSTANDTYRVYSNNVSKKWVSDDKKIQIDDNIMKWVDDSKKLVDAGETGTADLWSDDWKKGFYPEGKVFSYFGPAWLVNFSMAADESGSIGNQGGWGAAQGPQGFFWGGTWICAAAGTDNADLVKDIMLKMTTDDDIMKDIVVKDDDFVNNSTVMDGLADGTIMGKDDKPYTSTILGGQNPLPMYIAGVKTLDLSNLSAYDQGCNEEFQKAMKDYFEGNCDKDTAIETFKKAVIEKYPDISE
Briefly: isothermal titration calorimetry. It is filed as binding. To be noted: 20 mM HEPES, 100 mM NaCl pH 7.0, 25 °C.

The target of assay [3] is T1, EUR_01830. Briefly: isothermal titration calorimetry. It is filed as binding. As to conditions: read-out: EUR_01830 / Kd; 20 mM HEPES, 100 mM NaCl pH 7.0, 25 °C.

Like-named read-outs stand apart in the source and are kept apart here.

Consider `OC[C@H]1O[C@H](O[C@H]2[C@H](O)[C@@H](O)[C@@H](O[C@H]3[C@H](O)[C@@H](O)[C@@H](O[C@H]4[C@H](O)[C@@H](O)[C@@H](O[C@H]5[C@H](O)[C@@H](O)[C@@H](O[C@H]6[C@H](O)[C@@H](O)C(O)O[C@@H]6CO)O[C@@H]5CO)O[C@@H]4CO)O[C@@H]3CO)O[C@@H]2CO)[C@H](O)[C@@H](O)[C@@H]1O` (stereo partly shown) [Maltohexaose], for which the Kd at EUR_01830 [1] (read-out: EUR_01830 / Kd) is 160 ± 6 nM.

Take `OC[C@H]1O[C@H](OC[C@H]2O[C@H](O[C@H]3[C@H](O)[C@@H](O)[C@@H](O[C@H]4[C@H](O)[C@@H](O)[C@@H](OC[C@H]5O[C@H](O[C@H]6[C@H](O)[C@@H](O)[C@@H](O[C@H]7[C@H](O)[C@@H](O)C(O)O[C@@H]7CO)O[C@@H]6CO)[C@H](O)[C@@H](O)[C@@H]5O)O[C@@H]4CO)O[C@@H]3CO)[C@H](O)[C@@H](O)[C@@H]2O)[C@H](O)[C@@H](O)[C@@H]1O` (stereo partly shown) [GMM]: the isothermal titration calorimetry entry on EUR_01830 [2] is given as “We obtained an isotherm with GMM, but these data could not be fit well enough”.

Regarding `OC[C@H]1O[C@H](O[C@H]2[C@H](O)[C@@H](O)C(O)O[C@@H]2CO)[C@H](O)[C@@H](O)[C@@H]1O` (stereo partly shown) [Maltose], at EUR_31480, the Kd was found to be 563 ± 66.4 nM.

On to `OC[C@H]1O[C@H](OC[C@H]2O[C@H](O[C@H]3[C@H](O)[C@@H](O)[C@@H](O[C@H]4[C@H](O)[C@@H](O)C(O)O[C@@H]4CO)O[C@@H]3CO)[C@H](O)[C@@H](O)[C@@H]2O)[C@H](O)[C@@H](O)[C@@H]1O` (stereo partly shown) [GM], for which the Kd at EUR_01830 [1] (read-out: EUR_01830 / Kd) was 9080 ± 618 nM.

For the compound `OC[C@H]1O[C@H](O[C@H]2[C@H](O)[C@@H](O)[C@@H](O[C@H]3[C@H](O)[C@@H](O)[C@@H](O[C@H]4[C@H](O)[C@@H](O)[C@@H](O[C@H]5[C@H](O)[C@@H](O)[C@@H](O[C@H]6[C@H](O)[C@@H](O)[C@@H](O[C@H]7[C@H](O)[C@@H](O)C(O)O[C@@H]7CO)O[C@@H]6CO)O[C@@H]5CO)O[C@@H]4CO)O[C@@H]3CO)O[C@@H]2CO)[C@H](O)[C@@H](O)[C@@H]1O` (stereo partly shown) [Maltoheptaose], the “thin layer chromatography of products” value at EUR_21100 was “can hydrolyze longer maltooligosaccharides such as maltohexaose and maltoheptaose”. For the same compound, at EUR_01830 [1] (read-out: EUR_01830 / Kd), the Kd was found to be 288 ± 5.9 nM.

Turning to `OC[C@H]1O[C@H](O[C@H]2[C@H](O)[C@@H](O)[C@@H](O[C@H]3[C@H](O)[C@@H](O)[C@@H](O[C@H]4[C@H](O)[C@@H](O)[C@@H](O[C@H]5[C@H](O)[C@@H](O)C(O)O[C@@H]5CO)O[C@@H]4CO)O[C@@H]3CO)O[C@@H]2CO)[C@H](O)[C@@H](O)[C@@H]1O` (stereo partly shown) [Maltopentaose], the Kd at EUR_01830 [1] (read-out: EUR_01830 / Kd) stood at 194 ± 34.8 nM.

For the compound `OC[C@H]1OC(O)[C@H](O)[C@@H](O)[C@H]1O` (stereo partly shown) [Galactose], on EUR_01240, the Kd was 415 ± 20.2 nM.

With `OC[C@H]1OC(O)[C@H](O)[C@@H](O)[C@@H]1O` (stereo partly shown) [Glucose], the Kd at EUR_01240 came out at 1900 ± 460 nM.

As for `OC[C@H]1O[C@H](O[C@H]2[C@H](O)[C@@H](O)[C@@H](O[C@H]3[C@H](O)[C@@H](O)[C@@H](O[C@H]4[C@H](O)[C@@H](O)C(O)O[C@@H]4CO)O[C@@H]3CO)O[C@@H]2CO)[C@H](O)[C@@H](O)[C@@H]1O` (stereo partly shown) [Maltotetraose], the Kd at EUR_31480 was 1670 ± 199 nM; at EUR_01830 [1] (read-out: EUR_01830 / Kd), 112 ± 19.8 nM.

`OC[C@H]1O[C@@H]2O[C@H]3[C@H](O)[C@@H](O)[C@@H](O[C@H]4[C@H](O)[C@@H](O)[C@@H](O[C@H]5[C@H](O)[C@@H](O)[C@@H](O[C@H]6[C@H](O)[C@@H](O)[C@@H](O[C@H]7[C@H](O)[C@@H](O)[C@@H](O[C@H]1[C@H](O)[C@H]2O)O[C@@H]7CO)O[C@@H]6CO)O[C@@H]5CO)O[C@@H]4CO)O[C@@H]3CO` [α-cyclodextrin]: the Kd at EUR_01830 [1] is 39 900 ± 2 430 nM.

In the case of `OC[C@H]1O[C@@H](O[C@H]2[C@H](O)[C@@H](O)[C@H](O[C@H]3[C@H](O)[C@@H](O)[C@H](O[C@H]4[C@H](O)[C@@H](O)C(O)O[C@@H]4CO)O[C@@H]3CO)O[C@@H]2CO)[C@H](O)[C@@H](O)[C@@H]1O` (stereo partly shown) [cellotetraose], at EUR_21010, the Kd turned out to be 3010 nM.

In turn, `OC[C@H]1O[C@@H](O[C@H]2[C@H](O)[C@@H](O)C(O)O[C@@H]2CO)[C@H](O)[C@@H](O)[C@@H]1O` (stereo partly shown) [cellobiose] came in with a Kd at EUR_21010 of 542 nM.

As for `OC[C@H]1O[C@H](O[C@H]2[C@H](O)[C@@H](O)[C@@H](O[C@H]3[C@H](O)[C@@H](O)C(O)O[C@@H]3CO)O[C@@H]2CO)[C@H](O)[C@@H](O)[C@@H]1O` (stereo partly shown) [Maltotriose], the results for the Kd at EUR_01830 [3] and at EUR_31480 were 550 ± 14 nM and 355 ± 0.4 nM, respectively.
